# According to ChEMBL document CHEMBL2216748 (J Med Chem, 2012):
# Active and inactive are the calls of the source. The rule behind the calls is not given here.
# What was measured:
# [1] = target: T1, Ribosyldihydronicotinamide dehydrogenase [quinone] (Homo sapiens, UniProt P16083); assay: Competitive inhibition of human recombinant NQO2-mediated mitomycin C metabolism using NADH as cosubstrate incubated for 5 mins prior to NADH addition measured after 30 mins by Michaelis-Menten plot analysis
# T1 sequence (P16083 whole entry): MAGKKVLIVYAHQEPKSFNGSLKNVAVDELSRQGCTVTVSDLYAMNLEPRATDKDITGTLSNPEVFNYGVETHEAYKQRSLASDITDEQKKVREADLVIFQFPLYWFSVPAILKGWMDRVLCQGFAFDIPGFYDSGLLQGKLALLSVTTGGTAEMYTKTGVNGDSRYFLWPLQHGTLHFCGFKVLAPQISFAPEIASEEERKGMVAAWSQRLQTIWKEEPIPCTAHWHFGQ
# Procedure, shortened: (§1)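 NQO2 (0.5 μM) with mitomycin C (50 μM) and four inhibitor concentrations in 100 mM potassium phosphate pH 5.8, 5 min at room temperature. Increasing NADH was then added and A340 followed for 30 min at rt. Ki from Lineweaver–Burk, IC50 from competitive Michaelis–Menten kinetics. Two experiments, duplicate points each.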
# [2] = target: T1, Ribosyldihydronicotinamide dehydrogenase [quinone]; assay: Displacement of (S)-N4-(4-(3-(2-((4-carbamimidoylphenylamino)methyl)-1-methyl-N-(pyridin-2-yl)-1H-benzo[d]imidazole-5-carboxamido)propanamido)butyl)-N1-(15-oxo-19-((3aS,4S,6aR)-2-oxohexahydro-1H-thieno[3,4-d]imidazol-4-yl)-4,7,10-trioxa-14-azanonadecyl)-2-(4-(3-(trifluoromethyl)-3H-diazirin-3-yl)benzamido)succinamide from human recombinant NQO2 after 1 hr by densitometric analysis
# [3] = Inhibition of human alpha thrombin using Boc-Val-Pro-Arg-AMC as substrate after 2 hrs by fluorometric analysis
# Procedure, shortened: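 Human α-thrombin at 5.5 ng/mL final with Boc-Val-Pro-Arg-AMC (15 μM) in 50 mM Tris pH 7.5, 150 mM NaCl, 0.05% Tween 20. Compound tested as 16 two-fold dilutions in DMSO, 2.5 mM to 75 nM. Incubated 2 h at room temperature; fluorescence read at ex 355, em 460 nm for percent inhibition.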
# [4] = target: T1, Ribosyldihydronicotinamide dehydrogenase [quinone]; assay: Inhibition of human recombinant NQO2-mediated mitomycin C metabolism using NADH as cosubstrate incubated for 5 mins prior to NADH addition measured after 30 mins by spectrophotometric analysis; procedure, shortened: as §1
# [5] = target: Vacuolar protein sorting-associated protein 35 (Homo sapiens) (UniProt Q96QK1); assay: (§2) Displacement of 2-((R)-1-cyclohexyl-2-oxo-2-((S)-2-(4-(N-((S)-6,9,25-trioxo-29-((3aS,4S,6aR)-2-oxohexahydro-1H-thieno[3,4-d]imidazol-4-yl)-8-(4-(3-(trifluoromethyl)-3H-diazirin-3-yl)benzamido)-14,17,20-trioxa-5,10,24-triazanonacosyl)carbamimidoyl)benzylcarbamoyl)azetidin-1-yl)ethylamino)acetic acid from VPS35 in human HepG2 cell lysate after 1 hr by capture compound based LC/MS analysis; type: cell-free
# Procedure, shortened: (§3)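 Capture compound MS: 400 μg HepG2 or K562 lysate in capture buffer, precleared with streptavidin beads 30 min at 4 °C. Competition controls preincubated 30 min at 4 °C with free drug (10 μL of 1 mM). Capture compound (10 μL of 50 μM) equilibrated 1 h at 4 °C, UV-irradiated 10 min, streptavidin bead pulldown, on-bead trypsin digestion, nanoLC-MS/MS. Spectral counts compared capture vs competition (t test). HepG2 in quadruplicate, K562 in duplicate.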
# [6] = target: T2, Leucine-rich repeat-containing protein 59 (Homo sapiens) (UniProt Q96AG4); assay: as §2, with “LRC59” for “VPS35”; type: cell-free; procedure, shortened: as §3
# T2 sequence (whole entry): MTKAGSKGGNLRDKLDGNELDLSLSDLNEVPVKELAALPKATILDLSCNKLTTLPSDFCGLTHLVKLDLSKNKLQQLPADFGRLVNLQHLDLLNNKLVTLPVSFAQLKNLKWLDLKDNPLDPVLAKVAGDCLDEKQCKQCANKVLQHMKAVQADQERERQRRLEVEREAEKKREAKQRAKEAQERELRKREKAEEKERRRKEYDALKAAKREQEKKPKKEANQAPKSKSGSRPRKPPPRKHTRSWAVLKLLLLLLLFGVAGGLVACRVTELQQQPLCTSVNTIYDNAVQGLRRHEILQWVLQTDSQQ
# [7] = target: Prothrombin (Homo sapiens) (UniProt P00734); assay: Binding affinity to human recombinant thrombin after 1 hr by Western blot analysis
# Procedure, shortened: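 Purified human recombinant thrombin (2 μg) incubated with capture compound for 1 h at 4 °C, with or without preincubation with free drug as competitor. Sample UV-irradiated 10 min, captured on streptavidin beads, then analysed by silver-stained SDS-PAGE and by streptavidin-HRP blot to detect covalent biotinylation.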
# [8] = target: Heterogeneous nuclear ribonucleoproteins C1/C2 (Homo sapiens) (UniProt P07910); assay: Binding affinity to HNRPC in human K562 cell lysate after 1 hr by capture compound based LC/MS analysis; type: cell-free; procedure, shortened: as §3
# [9] = target: T3, Hypoxia up-regulated protein 1 (Homo sapiens) (UniProt Q9Y4L1); assay: Binding affinity to HYOU1 in human HepG2 cell lysate after 1 hr by capture compound based LC/MS analysis; type: cell-free; procedure, shortened: as §3
# T3 sequence (whole entry): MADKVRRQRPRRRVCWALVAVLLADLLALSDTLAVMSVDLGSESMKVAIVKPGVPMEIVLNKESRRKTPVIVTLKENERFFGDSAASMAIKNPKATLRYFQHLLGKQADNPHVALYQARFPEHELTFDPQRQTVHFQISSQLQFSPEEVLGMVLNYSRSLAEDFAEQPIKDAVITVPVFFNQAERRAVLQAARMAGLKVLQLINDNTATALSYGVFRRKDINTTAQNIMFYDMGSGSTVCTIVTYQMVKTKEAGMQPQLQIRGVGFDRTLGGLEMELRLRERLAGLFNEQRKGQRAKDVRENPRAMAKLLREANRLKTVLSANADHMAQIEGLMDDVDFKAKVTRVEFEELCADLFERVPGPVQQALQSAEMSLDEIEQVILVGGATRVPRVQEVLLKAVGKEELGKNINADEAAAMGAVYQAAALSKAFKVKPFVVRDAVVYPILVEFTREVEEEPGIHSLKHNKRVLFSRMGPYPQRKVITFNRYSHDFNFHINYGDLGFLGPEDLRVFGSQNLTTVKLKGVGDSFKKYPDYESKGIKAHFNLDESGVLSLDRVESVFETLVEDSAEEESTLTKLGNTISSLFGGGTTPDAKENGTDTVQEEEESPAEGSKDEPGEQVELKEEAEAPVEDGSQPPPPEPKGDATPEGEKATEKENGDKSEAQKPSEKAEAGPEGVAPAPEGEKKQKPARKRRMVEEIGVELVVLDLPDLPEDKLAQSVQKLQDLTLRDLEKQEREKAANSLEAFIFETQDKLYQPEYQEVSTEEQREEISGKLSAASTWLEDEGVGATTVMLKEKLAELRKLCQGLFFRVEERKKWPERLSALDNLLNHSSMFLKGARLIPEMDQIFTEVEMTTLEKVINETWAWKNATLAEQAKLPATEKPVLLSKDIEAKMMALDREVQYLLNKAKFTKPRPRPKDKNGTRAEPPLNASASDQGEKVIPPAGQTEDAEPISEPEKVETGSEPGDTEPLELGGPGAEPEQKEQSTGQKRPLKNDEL
# [10] = target: Histamine N-methyltransferase (Homo sapiens) (UniProt P50135); assay: Binding affinity to HNMT in human K562 cell lysate after 1 hr by capture compound based LC/MS analysis; type: cell-free; procedure, shortened: as §3
# [11] = target: Adenosine kinase (Homo sapiens) (UniProt P55263); assay: Binding affinity to ADK in human HepG2 cell lysate after 1 hr by capture compound based LC/MS analysis; type: cell-free; procedure, shortened: as §3
# [12] = target: Histamine N-methyltransferase (Homo sapiens) (UniProt P50135); assay: Binding affinity to HNMT in human HepG2 cell lysate after 1 hr by capture compound based LC/MS analysis; type: cell-free; procedure, shortened: as §3
# [13] = target: Heterogeneous nuclear ribonucleoproteins C1/C2 (Homo sapiens) (UniProt P07910); assay: Binding affinity to HNRPC in human HepG2 cell lysate after 1 hr by capture compound based LC/MS analysis; type: cell-free; procedure, shortened: as §3
# [14] = Thermal stability of the compound; type: physicochemical
# Procedure, shortened: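 Capture compound incubated 30 min native at 4 °C or denatured at 80 °C as thermal stress. Biological stress was 30 min in HepG2 lysate at 4 and 37 °C. UV irradiation for 10 and 30 min was checked for a single defined photoproduct.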
# [15] = target: T3, Hypoxia up-regulated protein 1 (Homo sapiens); assay: Binding affinity to HYOU1 in human K562 cell lysate after 1 hr by capture compound based LC/MS analysis; type: cell-free; procedure, shortened: as §3
# [16] = target: Adenosine kinase (Homo sapiens) (UniProt P55263); assay: Binding affinity to ADK in human K562 cell lysate after 1 hr by capture compound based LC/MS analysis; type: cell-free; procedure, shortened: as §3
# [17] = target: T4, Ribosyldihydronicotinamide dehydrogenase [quinone] (Homo sapiens) (UniProt P16083); assay: Displacement of (S)-N4-(2-(4-(4-(4-methyl-3-(4-(pyridin-3-yl)pyrimidin-2-ylamino)phenylcarbamoyl)benzyl)piperazin-1-yl)ethyl)-N1-(15-oxo-19-((3aS,4S,6aR)-2-oxohexahydro-1H-thieno[3,4-d]imidazol-4-yl)-4,7,10-trioxa-14-azanonadecyl)-2-(4-(3-(trifluoromethyl)-3H-diazirin-3-yl)benzamido)succinamide from human recombinant NQO2 after 1 hr by silver staining-based SDS PAGE analysis
# T4 sequence (whole entry): T1 sequence (P16083 whole entry)
# Procedure, shortened: (§4)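 Human recombinant NQO2 (1 μg) was preincubated 30 min at 4 °C with competitor, then capture compound was added at 5 μM final (competitors 100 μM final) and equilibrated 1 h at 4 °C. Samples were UV-irradiated 10 min, pulled down on streptavidin beads and resolved by silver-stained SDS-PAGE.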
# [18] = target: T4, Ribosyldihydronicotinamide dehydrogenase [quinone] (Homo sapiens); assay: Displacement of (S)-N4-(4-(3-(2-((4-carbamimidoylphenylamino)methyl)-1-methyl-N-(pyridin-2-yl)-1H-benzo[d]imidazole-5-carboxamido)propanamido)butyl)-N1-(15-oxo-19-((3aS,4S,6aR)-2-oxohexahydro-1H-thieno[3,4-d]imidazol-4-yl)-4,7,10-trioxa-14-azanonadecyl)-2-(4-(3-(trifluoromethyl)-3H-diazirin-3-yl)benzamido)succinamide from human recombinant NQO2 after 1 hr by silver staining-based SDS PAGE analysis; procedure, shortened: as §4
# [19] = target: T4, Ribosyldihydronicotinamide dehydrogenase [quinone] (Homo sapiens); assay: (§5) Displacement of (S)-N4-(2-(4-(4-(4-methyl-3-(4-(pyridin-3-yl)pyrimidin-2-ylamino)phenylcarbamoyl)benzyl)piperazin-1-yl)ethyl)-N1-(15-oxo-19-((3aS,4S,6aR)-2-oxohexahydro-1H-thieno[3,4-d]imidazol-4-yl)-4,7,10-trioxa-14-azanonadecyl)-2-(4-(3-(trifluoromethyl)-3H-diazirin-3-yl)benzamido)succinamide from NQO2 in human K562 cell lysate at 100 uM after 1 hr by Western blot analysis; type: cell-free
# Procedure, shortened: (§6)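 Lysate (400 μg, precleared with streptavidin beads 30 min at 4 °C) in capture buffer was preincubated with competitor (final 100 μM) for 30 min at 4 °C. […] Streptavidin beads were added for 1 h at 4 °C, followed by anti-NQO2 (1:500) Western blot.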
# [20] = target: T4, Ribosyldihydronicotinamide dehydrogenase [quinone] (Homo sapiens); assay: Displacement of (S)-N4-(2-(4-(4-(4-methyl-3-(4-(pyridin-3-yl)pyrimidin-2-ylamino)phenylcarbamoyl)benzyl)piperazin-1-yl)ethyl)-N1-(15-oxo-19-((3aS,4S,6aR)-2-oxohexahydro-1H-thieno[3,4-d]imidazol-4-yl)-4,7,10-trioxa-14-azanonadecyl)-2-(4-(3-(trifluoromethyl)-3H-diazirin-3-yl)benzamido)succinamide from NQO2 in human K562 cell lysate after 1 hr by capture compound based LC/MS analysis; type: cell-free
# Procedure, shortened: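 K562 lysate (400 μg, precleared) was preincubated with competitor (final 100 μM) for 30 min at 4 °C. Capture compound (final 5 μM) was added for 1 h at 4 °C, then UV-crosslinked 10 min. Proteins were pulled down on streptavidin beads and trypsin-digested on-bead for 16 h at 37 °C, then analysed by nanoLC-Orbitrap MS/MS. Spectral counts in capture versus competition were compared, with duplicate experiments.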
# [21] = target: T4, Ribosyldihydronicotinamide dehydrogenase [quinone] (Homo sapiens); assay: as §5, with “HepG2” for “K562”; type: cell-free; procedure, shortened: as §6
# Histamine N-methyltransferase (Homo sapiens), sequence (P50135 whole entry): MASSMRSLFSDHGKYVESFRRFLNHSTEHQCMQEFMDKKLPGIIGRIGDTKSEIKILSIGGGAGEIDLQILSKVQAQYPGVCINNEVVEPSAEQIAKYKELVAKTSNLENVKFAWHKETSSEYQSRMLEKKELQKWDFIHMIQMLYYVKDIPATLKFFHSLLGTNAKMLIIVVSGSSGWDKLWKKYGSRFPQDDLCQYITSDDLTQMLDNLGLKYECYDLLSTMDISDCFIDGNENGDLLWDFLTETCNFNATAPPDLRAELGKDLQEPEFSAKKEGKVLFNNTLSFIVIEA
# Adenosine kinase (Homo sapiens), sequence (P55263 2-362 limits assumed): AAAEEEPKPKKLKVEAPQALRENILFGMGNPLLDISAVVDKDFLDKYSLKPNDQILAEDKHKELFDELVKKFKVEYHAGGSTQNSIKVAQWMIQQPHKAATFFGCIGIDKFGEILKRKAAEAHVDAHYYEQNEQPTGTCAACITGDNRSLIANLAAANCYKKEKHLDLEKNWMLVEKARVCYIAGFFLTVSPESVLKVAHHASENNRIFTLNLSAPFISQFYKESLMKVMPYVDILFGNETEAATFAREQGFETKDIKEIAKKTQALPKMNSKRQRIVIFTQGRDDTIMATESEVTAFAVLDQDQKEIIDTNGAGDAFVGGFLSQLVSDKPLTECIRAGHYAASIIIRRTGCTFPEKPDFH
# Heterogeneous nuclear ribonucleoproteins C1/C2 (Homo sapiens), sequence (P07910 whole entry): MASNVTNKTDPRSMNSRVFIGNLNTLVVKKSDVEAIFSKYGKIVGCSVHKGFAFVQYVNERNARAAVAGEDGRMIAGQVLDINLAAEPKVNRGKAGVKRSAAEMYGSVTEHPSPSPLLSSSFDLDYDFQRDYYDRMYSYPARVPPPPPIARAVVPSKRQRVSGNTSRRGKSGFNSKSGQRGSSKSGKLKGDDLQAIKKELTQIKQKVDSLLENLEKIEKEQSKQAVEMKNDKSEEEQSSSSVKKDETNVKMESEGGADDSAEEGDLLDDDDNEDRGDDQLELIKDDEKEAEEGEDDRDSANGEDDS
structure (smiles),measurement,setting,value
CCOC(=O)CCN(C(=O)c1ccc2c(c1)nc(CNc1ccc(C(=N)N)cc1)n2C)c1ccccn1 [DABIGATRAN ETHYL ESTER],IC50,[1],800 nM
same,IC50,[2],1.5 µM
same,IC50,[3],1.2 nM
same,Ki,[4],0.9 µM
[H]/N=C(/N)c1ccc(NCc2nc3cc(C(=O)N(CCC(=O)O)c4ccccn4)ccc3n2C)cc1 [DABIGATRAN],IC50,[1],> 10000 nM
same,IC50,[2],11 µM
same,Ki,[4],70 µM
N=C(N)c1ccc(CNC(=O)[C@@H]2CCN2C(=O)[C@H](NCC(=O)O)C2CCCCC2)cc1,Activity,[5],Active
same,Activity,[6],Active
Cn1c(CNc2ccc(C(=N)NCCCCNC(=O)C[C@H](NC(=O)c3ccc(C4(C(F)(F)F)N=N4)cc3)C(=O)NCCCOCCOCCOCCCNC(=O)CCCC[C@@H]3SC[C@@H]4NC(=O)N[C@@H]43)cc2)nc2cc(C(=O)N(CCC(=O)O)c3ccccn3)ccc21,Activity,[7],inactive
same,Activity,[8],inactive
same,Activity,[9],Active
same,Activity,[10],inactive
same,Activity,[11],Active
same,Activity,[12],Active
same,Activity,[13],Active
same,Stability,[14],Stable
same,Activity,[15],inactive
same,Activity,[16],inactive
N=C(N)c1ccc(CNC(=O)[C@@H]2CCN2C(=O)[C@H](NCC(=O)NCCCCNC(=O)C[C@H](NC(=O)c2ccc(C3(C(F)(F)F)N=N3)cc2)C(=O)NCCCOCCOCCOCCCNC(=O)CCCC[C@@H]2SC[C@@H]3NC(=O)N[C@@H]32)C2CCCCC2)cc1,Activity,[7],Active
same,Stability,[14],Stable
Cc1ccc(NC(=O)c2ccc(CN3CCN(C)CC3)cc2)cc1Nc1nccc(-c2cccnc2)n1,Activity,[17],Active
same,Activity,[18],Active
same,Activity,[19],Active
same,Activity,[20],Active
same,Activity,[21],Active
